Reference: ChEMBL document CHEMBL1148636, “Novel analogues of degarelix incorporating hydroxy-, methoxy-, and pegylated-urea moieties at positions 3, 5, 6 and the N-terminus. Part III” (J Med Chem, 2006)
Values after ≈ are worked out from the molar mass of the structure shown. Numbered stars: 1 amine (or outer) side, 2 acyl side, 3 side chain; on linkers, the order of the positions; unused ones are H or OH. Square brackets hold non-standard residues; d marks the D form. Side chains are listed from the residue outwards. Peptide text beside a SMILES is read from it. * marks the point of attachment. dPhe(4-NHCONH2) = NC(=O)Nc1ccc(C[C@@H](N)C(=O)O)cc1; Dihydroorotyl(S) = O=C1C[C@@H](C(=O)*)NC(=O)N1; dPhe(4-NH2) = Nc1ccc(C[C@@H](N)C(=O)O)cc1; dPhe(4-Cl) = N[C@H](Cc1ccc(Cl)cc1)C(=O)O; Phe(4-NH2) = Nc1ccc(C[C@H](N)C(=O)O)cc1; d2Nal = N[C@H](Cc1ccc2ccccc2c1)C(=O)O; Lys(iPr) = CC(C)NCCCC[C@H](N)C(=O)O; NHCH2CH2OCH2CH2OEt = CCOCCOCCN*; d3Pal = N[C@H](Cc1cccnc1)C(=O)O; Methoxycarbamoyl = CONC(=O)*; PEG3 = NCCOCCOCCOCCC(=O)O; CO = O=C([*:1])[*:2]; Butyryl = CCCC(=O)*

Each compound was assayed against T1, Gonadotropin-releasing hormone receptor (Homo sapiens, UniProt P30968) (assay: Antagonist activity at human GnRH receptor expressed in HEK293 cells as inhibition of GnRH-induced LH secretion by reporter gene assay).
T1 sequence (P30968 whole entry): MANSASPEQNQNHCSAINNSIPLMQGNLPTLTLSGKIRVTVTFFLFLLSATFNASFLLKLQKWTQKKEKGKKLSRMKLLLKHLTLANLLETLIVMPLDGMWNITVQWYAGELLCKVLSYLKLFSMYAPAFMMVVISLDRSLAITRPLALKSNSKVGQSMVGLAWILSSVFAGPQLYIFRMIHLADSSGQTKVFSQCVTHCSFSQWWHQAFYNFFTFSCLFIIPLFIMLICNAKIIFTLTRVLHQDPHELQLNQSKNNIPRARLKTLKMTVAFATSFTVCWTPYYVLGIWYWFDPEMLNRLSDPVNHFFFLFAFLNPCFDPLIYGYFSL
Format: functional, cell-based
Method in brief: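 HEK293 cells stably expressing cloned human GnRH receptor plus luciferase reporter under LH alpha subunit promoter; plated 5 × 10^4 cells/well, overnight 37 °C. Compounds in 1% DMSO, 11 half-log concentrations in duplicate, 10 min preincubation, then GnRH 1 nM final, ≥5 h at 37 °C; luminescence read. Percent of control fitted to IC50; geometric mean of ≥2 independent experiments.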

SMILES	IC50 [nM]
CONC(=O)NC[C@@H](NC(=O)[C@@H](Cc1ccc(Cl)cc1)NC(=O)[C@@H](Cc1ccc2ccccc2c1)NC(C)=O)C(=O)N[C@@H](CO)C(=O)N[C@@H](Cc1ccc(NC(=O)[C@@H]2CC(=O)NC(=O)N2)cc1)C(=O)N[C@H](Cc1ccc(NC(N)=O)cc1)C(=O)N[C@@H](CC(C)C)C(=O)N[C@@H](CCCCNC(C)C)C(=O)N1CCC[C@H]1C(=O)N[C@H](C)C(N)=O	3.16
CONC(=O)NCCOCCOCCOCCOCCOCCOCCC(=O)Nc1ccc(C[C@@H](NC(=O)[C@H](Cc2ccc(NC(=O)NOC)cc2)NC(=O)[C@H](CO)NC(=O)[C@@H](Cc2cccnc2)NC(=O)[C@@H](Cc2ccc(Cl)cc2)NC(=O)[C@@H](Cc2ccc3ccccc3c2)NC(C)=O)C(=O)N[C@@H](CC(C)C)C(=O)N[C@@H](CCCCNC(C)C)C(=O)N2CCC[C@H]2C(=O)N[C@H](C)C(N)=O)cc1	1.67
CCOCCOCCNC(=O)Nc1ccc(C[C@@H](NC(=O)[C@H](Cc2ccc(NC(=O)[C@@H]3CC(=O)NC(=O)N3)cc2)NC(=O)[C@H](CO)NC(=O)[C@@H](Cc2cccnc2)NC(=O)[C@@H](Cc2ccc(Cl)cc2)NC(=O)[C@@H](Cc2ccc3ccccc3c2)NC(=O)NCCOCCOCC)C(=O)N[C@@H](CC(C)C)C(=O)N[C@@H](CCCCNC(C)C)C(=O)N2CCC[C@H]2C(=O)N[C@H](C)C(N)=O)cc1	4.55
CONC(=O)NCCOCCOCCOCCC(=O)Nc1ccc(C[C@H](NC(=O)[C@H](CO)NC(=O)[C@@H](Cc2cccnc2)NC(=O)[C@@H](Cc2ccc(Cl)cc2)NC(=O)[C@@H](Cc2ccc3ccccc3c2)NC(C)=O)C(=O)N[C@H](Cc2ccc(NC(N)=O)cc2)C(=O)N[C@@H](CC(C)C)C(=O)N[C@@H](CCCCNC(C)C)C(=O)N2CCC[C@H]2C(=O)N[C@H](C)C(N)=O)cc1 (Ac-[d2Nal][dPhe(4-Cl)][d3Pal]S[Phe(4-NH2)]([PEG3-Methoxycarbamoyl])[dPhe(4-NHCONH2)]L[Lys(iPr)]P[dA]-NH2)	1.06
CC(=O)N[C@H](Cc1ccc2ccccc2c1)C(=O)N[C@H](Cc1ccc(Cl)cc1)C(=O)N[C@H](Cc1cccnc1)C(=O)N[C@@H](CO)C(=O)N[C@@H](Cc1ccc(NC(=O)NO)cc1)C(=O)N[C@H](Cc1ccc(NC(N)=O)cc1)C(=O)N[C@@H](CC(C)C)C(=O)N[C@@H](CCCCNC(C)C)C(=O)N1CCC[C@H]1C(=O)N[C@H](C)C(N)=O	0.86
CONC(=O)NCC[C@@H](NC(=O)[C@@H](Cc1ccc(Cl)cc1)NC(=O)[C@@H](Cc1ccc2ccccc2c1)NC(C)=O)C(=O)N[C@@H](CO)C(=O)N[C@@H](Cc1ccc(NC(=O)NOC)cc1)C(=O)N[C@H](Cc1ccc(NC(=O)NOC)cc1)C(=O)N[C@@H](CC(C)C)C(=O)N[C@@H](CCCCNC(C)C)C(=O)N1CCC[C@H]1C(=O)N[C@H](C)C(N)=O	1.49
CCCC(=O)N[C@H](Cc1ccc2ccccc2c1)C(=O)N[C@H](Cc1ccc(Cl)cc1)C(=O)N[C@H](Cc1cccnc1)C(=O)N[C@@H](CO)C(=O)N[C@@H](Cc1ccc(NC(=O)[C@@H]2CC(=O)NC(=O)N2)cc1)C(=O)N[C@H](Cc1ccc(NC(=O)NOC)cc1)C(=O)N[C@@H](CC(C)C)C(=O)N[C@@H](CCCCNC(C)C)C(=O)N1CCC[C@H]1C(=O)N[C@H](C)C(N)=O	2.13
CCCC(=O)N[C@H](Cc1ccc2ccccc2c1)C(=O)N[C@H](Cc1ccc(Cl)cc1)C(=O)N[C@H](Cc1cccnc1)C(=O)N[C@@H](CO)C(=O)N[C@@H](Cc1ccc(NC(=O)NOC)cc1)C(=O)N[C@H](Cc1ccc(NC(N)=O)cc1)C(=O)N[C@@H](CC(C)C)C(=O)N[C@@H](CCCCNC(C)C)C(=O)N1CCC[C@H]1C(=O)N[C@H](C)C(N)=O	1.46
CCOCCOCCNC(=O)Nc1ccc(C[C@H](NC(=O)[C@H](CO)NC(=O)[C@@H](Cc2cccnc2)NC(=O)[C@@H](Cc2ccc(Cl)cc2)NC(=O)[C@@H](Cc2ccc3ccccc3c2)NC(=O)NCCOCCOCC)C(=O)N[C@H](Cc2ccc(NC(=O)NCCOCCOCC)cc2)C(=O)N[C@@H](CC(C)C)C(=O)N[C@@H](CCCCNC(C)C)C(=O)N2CCC[C@H]2C(=O)N[C@H](C)C(N)=O)cc1	2.55

More lines, in order of falling IC50, values ahead:

IC50 [nM]	SMILES
9.47	CCCCCCCC(=O)N[C@H](Cc1ccc2ccccc2c1)C(=O)N[C@H](Cc1ccc(Cl)cc1)C(=O)N[C@H](Cc1cccnc1)C(=O)N[C@@H](CO)C(=O)N[C@@H](Cc1ccc(NC(=O)[C@@H]2CC(=O)NC(=O)N2)cc1)C(=O)N[C@H](Cc1ccc(NC(=O)NOC)cc1)C(=O)N[C@@H](CC(C)C)C(=O)N[C@@H](CCCCNC(C)C)C(=O)N1CCC[C@H]1C(=O)N[C@H](C)C(N)=O
4.99	CCCCCCCC(=O)N[C@H](Cc1ccc2ccccc2c1)C(=O)N[C@H](Cc1ccc(Cl)cc1)C(=O)N[C@H](Cc1cccnc1)C(=O)N[C@@H](CO)C(=O)N[C@@H](Cc1ccc(NC(=O)NOC)cc1)C(=O)N[C@H](Cc1ccc(NC(=O)NOC)cc1)C(=O)N[C@@H](CC(C)C)C(=O)N[C@@H](CCCCNC(C)C)C(=O)N1CCC[C@H]1C(=O)N[C@H](C)C(N)=O
4.17	CCCCCCCC(=O)N[C@H](Cc1ccc2ccccc2c1)C(=O)N[C@H](Cc1ccc(Cl)cc1)C(=O)N[C@H](Cc1cccnc1)C(=O)N[C@@H](CO)C(=O)N[C@@H](Cc1ccc(NC(=O)NOC)cc1)C(=O)N[C@H](Cc1ccc(NC(N)=O)cc1)C(=O)N[C@@H](CC(C)C)C(=O)N[C@@H](CCCCNC(C)C)C(=O)N1CCC[C@H]1C(=O)N[C@H](C)C(N)=O
3.46	CC(=O)N[C@H](Cc1ccc2ccccc2c1)C(=O)N[C@H](Cc1ccc(Cl)cc1)C(=O)N[C@H](CNC(=O)NO)C(=O)N[C@@H](CO)C(=O)N[C@@H](Cc1ccc(NC(=O)[C@@H]2CC(=O)NC(=O)N2)cc1)C(=O)N[C@H](Cc1ccc(NC(N)=O)cc1)C(=O)N[C@@H](CC(C)C)C(=O)N[C@@H](CCCCNC(C)C)C(=O)N1CCC[C@H]1C(=O)N[C@H](C)C(N)=O
2.98	CONC(=O)Nc1ccc(C[C@H](NC(=O)[C@H](CO)NC(=O)[C@@H](CCC(N)=O)NC(=O)[C@@H](Cc2ccc(Cl)cc2)NC(=O)[C@@H](Cc2ccc3ccccc3c2)NC(C)=O)C(=O)N[C@H](Cc2ccc(NC(=O)NOC)cc2)C(=O)N[C@@H](CC(C)C)C(=O)N[C@@H](CCCCNC(C)C)C(=O)N2CCC[C@H]2C(=O)N[C@H](C)C(N)=O)cc1
2.68	CC(=O)N[C@H](Cc1ccc2ccccc2c1)C(=O)N[C@H](Cc1ccc(Cl)cc1)C(=O)N[C@H](CCNC(=O)NO)C(=O)N[C@@H](CO)C(=O)N[C@@H](Cc1ccc(NC(=O)[C@@H]2CC(=O)NC(=O)N2)cc1)C(=O)N[C@H](Cc1ccc(NC(N)=O)cc1)C(=O)N[C@@H](CC(C)C)C(=O)N[C@@H](CCCCNC(C)C)C(=O)N1CCC[C@H]1C(=O)N[C@H](C)C(N)=O
2.04	CCOCCOCCNC(=O)Nc1ccc(C[C@H](NC(=O)[C@H](CO)NC(=O)[C@@H](Cc2cccnc2)NC(=O)[C@@H](Cc2ccc(Cl)cc2)NC(=O)[C@@H](Cc2ccc3ccccc3c2)NC(C)=O)C(=O)N[C@H](Cc2ccc(NC(=O)NCCOCCOCC)cc2)C(=O)N[C@@H](CC(C)C)C(=O)N[C@@H](CCCCNC(C)C)C(=O)N2CCC[C@H]2C(=O)N[C@H](C)C(N)=O)cc1
1.69	CONC(=O)NCC[C@@H](NC(=O)[C@@H](Cc1ccc(Cl)cc1)NC(=O)[C@@H](Cc1ccc2ccccc2c1)NC(C)=O)C(=O)N[C@@H](CO)C(=O)N[C@@H](Cc1ccc(NC(=O)[C@@H]2CC(=O)NC(=O)N2)cc1)C(=O)N[C@H](Cc1ccc(NC(N)=O)cc1)C(=O)N[C@@H](CC(C)C)C(=O)N[C@@H](CCCCNC(C)C)C(=O)N1CCC[C@H]1C(=O)N[C@H](C)C(N)=O
1.53	CONC(=O)Nc1ccc(C[C@H](NC(=O)[C@H](CO)NC(=O)[C@@H](Cc2cccnc2)NC(=O)[C@@H](Cc2ccc(Cl)cc2)NC(=O)[C@@H](Cc2ccc3ccccc3c2)NC(C)=O)C(=O)N[C@H](Cc2ccc(NC(=O)NOC)cc2)C(=O)N[C@@H](CC(C)C)C(=O)N[C@@H](CCCNC(=O)CNC(C)C)C(=O)N2CCC[C@H]2C(=O)N[C@H](C)C(N)=O)cc1
1.37	CCCC(=O)N[C@H](Cc1ccc2ccccc2c1)C(=O)N[C@H](Cc1ccc(Cl)cc1)C(=O)N[C@H](Cc1cccnc1)C(=O)N[C@@H](CO)C(=O)N[C@@H](Cc1ccc(NC(=O)NOC)cc1)C(=O)N[C@H](Cc1ccc(NC(=O)NOC)cc1)C(=O)N[C@@H](CC(C)C)C(=O)N[C@@H](CCCCNC(C)C)C(=O)N1CCC[C@H]1C(=O)N[C@H](C)C(N)=O (Butyryl-[d2Nal][dPhe(4-Cl)][d3Pal]S[Phe(4-NH2)](Methoxycarbamoyl)[dPhe(4-NH2)](Methoxycarbamoyl)L[Lys(iPr)]P[dA]-NH2)
0.88	CCOCCOCCNC(=O)Nc1ccc(C[C@@H](NC(=O)[C@H](Cc2ccc(NC(=O)[C@@H]3CC(=O)NC(=O)N3)cc2)NC(=O)[C@H](CO)NC(=O)[C@@H](Cc2cccnc2)NC(=O)[C@@H](Cc2ccc(Cl)cc2)NC(=O)[C@@H](Cc2ccc3ccccc3c2)NC(C)=O)C(=O)N[C@@H](CC(C)C)C(=O)N[C@@H](CCCCNC(C)C)C(=O)N2CCC[C@H]2C(=O)N[C@H](C)C(N)=O)cc1 (Ac-[d2Nal][dPhe(4-Cl)][d3Pal]S[Phe(4-NH2)](Dihydroorotyl(S))[dPhe(4-NH2)]([CO-NHCH2CH2OCH2CH2OEt])L[Lys(iPr)]P[dA]-NH2)
0.8	CC(=O)N[C@H](Cc1ccc2ccccc2c1)C(=O)N[C@H](Cc1ccc(Cl)cc1)C(=O)N[C@H](Cc1cccnc1)C(=O)N[C@@H](CO)C(=O)N[C@@H](Cc1ccc(NC(=O)[C@@H]2CC(=O)NC(=O)N2)cc1)C(=O)N[C@H](Cc1ccc(NC(=O)NO)cc1)C(=O)N[C@@H](CC(C)C)C(=O)N[C@@H](CCCCNC(C)C)C(=O)N1CCC[C@H]1C(=O)N[C@H](C)C(N)=O

These compounds were tested on Mast cell (Rattus norvegicus) (assay: Histamine release in mast cells by ELISA).

SMILES	EC50 [µg/mL]
CC(=O)N[C@H](Cc1ccc2ccccc2c1)C(=O)N[C@H](Cc1ccc(Cl)cc1)C(=O)N[C@H](Cc1cccnc1)C(=O)N[C@@H](CO)C(=O)N[C@@H](Cc1ccc(NC(=O)NO)cc1)C(=O)N[C@H](Cc1ccc(NC(N)=O)cc1)C(=O)N[C@@H](CC(C)C)C(=O)N[C@@H](CCCCNC(C)C)C(=O)N1CCC[C@H]1C(=O)N[C@H](C)C(N)=O	118 (≈ 75.9 µM)
